ChEMBL document CHEMBL1123389, “3-Hydroxy-3-methylglutaryl-coenzyme A reductase inhibitors. 2. Structural modification of 7-(substituted aryl)-3,5-dihydroxy-6-heptenoic acids and their lactone derivatives” (J Med Chem, 1986)

Columns and labels:
[1] = target: T1, 3-hydroxy-3-methylglutaryl-coenzyme A reductase (Rattus norvegicus, UniProt P51639); test: Inhibition of solubilized, partially purified rat liver HMG-CoA reductase
T1 sequence (P51639 whole entry): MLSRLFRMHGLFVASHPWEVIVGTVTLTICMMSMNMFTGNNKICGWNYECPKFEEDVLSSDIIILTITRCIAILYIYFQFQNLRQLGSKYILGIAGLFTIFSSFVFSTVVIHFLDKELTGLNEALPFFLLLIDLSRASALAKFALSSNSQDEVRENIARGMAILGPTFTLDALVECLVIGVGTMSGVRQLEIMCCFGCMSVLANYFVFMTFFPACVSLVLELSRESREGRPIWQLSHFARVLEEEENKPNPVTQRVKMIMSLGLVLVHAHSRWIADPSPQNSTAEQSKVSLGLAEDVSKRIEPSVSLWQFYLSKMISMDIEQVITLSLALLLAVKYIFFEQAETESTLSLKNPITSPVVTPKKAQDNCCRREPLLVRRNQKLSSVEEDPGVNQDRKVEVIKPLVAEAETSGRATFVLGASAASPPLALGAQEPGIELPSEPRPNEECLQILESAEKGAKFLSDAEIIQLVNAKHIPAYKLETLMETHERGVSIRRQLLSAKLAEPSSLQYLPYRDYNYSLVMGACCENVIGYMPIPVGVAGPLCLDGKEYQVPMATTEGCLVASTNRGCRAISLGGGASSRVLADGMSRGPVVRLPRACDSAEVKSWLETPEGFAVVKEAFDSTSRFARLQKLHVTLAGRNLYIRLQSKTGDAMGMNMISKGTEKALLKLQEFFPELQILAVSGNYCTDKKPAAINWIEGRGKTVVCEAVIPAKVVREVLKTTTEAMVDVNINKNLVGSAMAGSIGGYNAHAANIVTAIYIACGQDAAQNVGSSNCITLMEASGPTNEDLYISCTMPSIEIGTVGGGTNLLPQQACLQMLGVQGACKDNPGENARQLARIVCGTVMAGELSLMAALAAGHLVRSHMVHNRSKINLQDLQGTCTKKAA
How it was run: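 Enzyme solubilized from fresh microsomes and purified through the second ammonium sulfate precipitation. It was diluted in 100 mM phosphate, pH 7.2, to give 50 000–60 000 dpm per 100 μL in control. Assay mix (0.8 mL): phosphate pH 7.2 100 mM, MgCl2 3 mM, NADP 3 mM, glucose 6-phosphate 10 mM, G6PDH 3 units, glutathione 50 mM, [14C]HMG-CoA 0.2 mM. Compounds were added as dihydroxy acid Na salts at multiple concentrations. Incubation ran 40 min at 37 °C, stopped with HCl, then lactonized. [14C]mevalonolactone was separated on Bio-Rex 5 and counted. IC50 came from a least-squares line of % inhibition vs concentration.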

[2] = target: T2, 3-hydroxy-3-methylglutaryl-coenzyme A reductase (Rattus norvegicus) (UniProt P51639); test: Relative potency to inhibit solubilized, partially purified rat liver HMG-CoA reductase compared with that of compactin.
T2 sequence (whole entry): T1 sequence (P51639 whole entry)

Compound	IC50 [1]	Relative potency [2]
O=C1C[C@H](O)C[C@@H](/C=C/c2c(Cl)cc(Cl)cc2OCc2ccccc2)O1 (racemic)	0.43 µM	3.5
O=C1C[C@H](O)C[C@@H](/C=C/c2ccc(Cl)c(Cl)c2)O1	35 µM	
O=C1C[C@H](O)C[C@@H](CCc2c(Cl)cc(Cl)cc2OCc2ccc(F)cc2)O1 (stereo in doubt; 66) [listing 1 of 2 here]		38
O=C1C[C@H](O)C[C@@H](CCc2c(Cl)cc(Cl)cc2OCc2ccc(F)cc2)O1 (stereo in doubt; 66(+)) [listing 1 of 2 here]		58
O=C1C[C@H](O)C[C@@H](CCc2c(Cl)cc(Cl)cc2OCc2ccccc2)O1 (racemic) [listing 1 of 2 here]	0.2 µM	
O=C1C[C@H](O)C[C@@H](CCc2c(Cl)cc(Cl)cc2OCc2ccccc2)O1 (stereo in doubt; 8a(+)) [listing 1 of 2 here]	0.068 µM	
O=C1C[C@H](O)C[C@@H](CCc2c(Cl)cc(Cl)cc2OCc2ccc(F)cc2)O1 (stereo in doubt; 66(+)) [listing 2 of 2 here]	0.05 µM	
O=C1C[C@H](O)C[C@@H](/C=C/c2c(Cl)cc(Cl)cc2OCCOc2ccc(Cl)cc2)O1	1 µM	3.3
O=C1C[C@H](O)CC(CCc2c(Cl)cc(Cl)cc2OCC2CCCCC2)O1 (some centres not stated)	0.75 µM	4.4
O=C1C[C@H](O)C[C@@H](/C=C/c2c(Cl)cc(Cl)cc2OCc2ccccc2F)O1	0.51 µM	5.9
CCCCCOc1c(Cl)cc(Cl)cc1/C=C/[C@@H]1C[C@@H](O)CC(=O)O1	13 µM	
O=C1C[C@H](O)C[C@@H](/C=C/c2c(Cl)cc(Cl)cc2OCc2cccs2)O1	0.6 µM	3
C=CCOc1cc(Cl)cc(Cl)c1/C=C/[C@@H]1C[C@@H](O)CC(=O)O1	0.76 µM	3.2
O=C1C[C@H](O)C[C@@H](/C=C/c2c(Cl)cc(Cl)cc2OCc2ccc(F)cc2F)O1	0.2 µM	7.5
O=C1C[C@H](O)C[C@@H](/C=C/c2ccccc2)O1	284 µM	0.004
O=C1C[C@H](O)C[C@@H](/C=C/c2c(Cl)cc(Cl)cc2OCc2cc[n+]([O-])cc2)O1	117 µM	0.016
O=C1C[C@H](O)C[C@@H](CCc2c(Cl)cc(Cl)cc2OCc2ccccc2)O1 (stereo in doubt; 8a(-)) [listing 2 of 2 here]		0.25

Compound	IC50 [1]	Relative potency [2]
O=C1C[C@H](O)CC(CCc2c(O)cc(Cl)cc2Cl)O1 (some centres not stated)	7.9 µM	0.2
O=C1C[C@H](O)C[C@@H](/C=C/c2ccccc2Cl)O1	7.4 µM	0.15
O=C1C[C@H](O)CC(CCc2c(Cl)cc(Cl)cc2OCc2ccc(C(F)(F)F)cc2)O1 (some centres not stated)	13 µM	0.16
O=C1C[C@H](O)CC(CCc2c(Cl)cc(Cl)cc2Oc2ccccc2)O1 (some centres not stated)	0.33 µM	4.5
O=C1C[C@H](O)C[C@@H](/C=C/c2c(Cl)cc(Cl)cc2OCCCc2ccccc2)O1	1.45 µM	1.6
O=C1C[C@H](O)C[C@@H](/C=C/c2c(Cl)cc(OCc3ccccc3)cc2Cl)O1	0.45 µM	4
COc1ccc(COc2cc(Cl)cc(Cl)c2/C=C/[C@@H]2C[C@@H](O)CC(=O)O2)cc1	2.6 µM	0.8
O=C1C[C@H](O)C[C@@H](/C=C/c2c(Cl)cc(Cl)cc2OCc2ccncc2)O1	3.7 µM	0.6
CC(CCOc1cc(Cl)cc(Cl)c1/C=C/[C@@H]1C[C@@H](O)CC(=O)O1)CC(C)(C)C (some centres not stated)	38 µM	0.09
O=C1C[C@H](O)C[C@@H](/C=C/c2c(Cl)cc(Cl)cc2OCc2ccc(F)cc2)O1	0.2 µM	7.5
Cc1cc(OCc2ccccc2)cc(C)c1/C=C/[C@@H]1C[C@@H](O)CC(=O)O1	0.62 µM	3.7
O=C1C[C@H](O)C[C@@H](/C=C/c2c(Cl)cc(Cl)cc2OCc2ccccn2)O1	1.2 µM	1.8
O=C1C[C@H](O)C[C@@H](/C=C/c2c(Cl)cccc2Cl)O1	7.9 µM	0.14
O=C1C[C@H](O)C[C@@H](CCc2c(Cl)cc(Cl)cc2OCc2ccccc2)O1 (stereo in doubt; 8a(+)) [listing 2 of 2 here]		19.1
N#Cc1ccc(COc2cc(Cl)cc(Cl)c2/C=C/[C@@H]2C[C@@H](O)CC(=O)O2)cc1	2 µM	1.25
O=C1C[C@H](O)C[C@@H](/C=C/c2c(Cl)cc(Cl)cc2Oc2ccccc2)O1	1.1 µM	1.4
O=C1C[C@H](O)C[C@@H](/C=C/c2c(Cl)cc(Cl)cc2OCc2cccc(F)c2)O1	0.58 µM	3.4

Now from value to compound:

IC50 [1]	Relative potency [2]	Compound
0.6 µM	3	O=C1C[C@H](O)C[C@@H](/C=C/c2c(Cl)cc(Cl)cc2OCc2ccco2)O1
	0.08	O=C1C[C@H](O)C[C@@H](/C=C/c2ccc(Cl)cc2Cl)O1
5.2 µM		O=C1C[C@H](O)C[C@@H](CCc2c(Cl)cc(Cl)cc2OCc2ccccc2)O1 (stereo in doubt; 8a(-)) [listing 1 of 2 here]
122 µM	0.016	O=C1C[C@H](O)C[C@@H](/C=C/c2c(Cl)cc(Cl)cc2OCc2ccc[n+]([O-])c2)O1
0.15 µM	10	O=C1C[C@H](O)CC(CCc2c(Cl)cc(Cl)cc2OCc2ccccc2F)O1 (some centres not stated)
0.48 µM	5	O=C1C[C@H](O)C[C@@H](/C=C/c2c(Cl)cc(Cl)cc2OCCc2ccccc2)O1
17 µM	0.12	O=C1C[C@H](O)C[C@@H](/C=C/c2ccc(OCc3ccc(F)cc3)c(Cl)c2Cl)O1
0.67 µM	2.7	O=C1C[C@H](O)C[C@@H](/C=C/c2c(Cl)cc(OCc3ccc(F)cc3)cc2Cl)O1
	12	O=C1C[C@H](O)C[C@@H](CCc2c(Cl)cc(Cl)cc2OCc2ccccc2)O1 (racemic) [listing 2 of 2 here]
0.76 µM	2.1	CSCOc1cc(Cl)cc(Cl)c1/C=C/[C@@H]1C[C@@H](O)CC(=O)O1
64.4 µM	0.017	O=C1C[C@H](O)C[C@@H](/C=C/c2cccc(Cl)c2Cl)O1
0.076 µM		O=C1C[C@H](O)C[C@@H](CCc2c(Cl)cc(Cl)cc2OCc2ccc(F)cc2)O1 (stereo in doubt; 66) [listing 2 of 2 here]
2.5 µM	1.7	O=C1C[C@H](O)C[C@@H](/C=C/c2c(Cl)cc(Cl)cc2OCc2ccc(Cl)cc2)O1
29.9 µM		Cc1ccc(/C=C/[C@@H]2C[C@@H](O)CC(=O)O2)c(C)c1
1.9 µM	1.1	O=C1C[C@H](O)C[C@@H](/C=C/c2c(Cl)cc(Cl)cc2OC/C=C/c2ccccc2)O1
3 µM	0.63	O=C1C[C@H](O)C[C@@H](/C=C/c2ccccc2-c2ccccc2)O1
6.3 µM	0.7	O=C1C[C@H](O)C[C@@H](/C=C/c2c(Cl)cc(Cl)cc2OC(c2ccccc2)c2ccccc2)O1
3.4 µM	0.6	O=C1C[C@H](O)C[C@@H](/C=C/c2c(Cl)cc(Cl)cc2OCc2cccnc2)O1
1 µM	2.4	CCCCCOc1cc(Cl)cc(Cl)c1/C=C/[C@@H]1C[C@@H](O)CC(=O)O1
0.21 µM	8	O=C1C[C@H](O)CC(CCc2c(Cl)cc(Cl)cc2OCc2cccc(F)c2)O1 (some centres not stated)
11 µM	0.4	COCCOCOc1cc(Cl)cc(Cl)c1/C=C/[C@@H]1C[C@@H](O)CC(=O)O1
0.39 µM	6	O=C1C[C@H](O)C[C@@H](CCc2c(Cl)cc(Cl)cc2COc2ccccc2)O1
55 µM		O=C1C[C@H](O)C[C@@H](/C=C/c2ccc(-c3ccccc3)cc2)O1
3 µM	0.7	O=C1C[C@H](O)C[C@@H](/C=C/c2c(Cl)cc(Cl)cc2OCCC23CC4CC(CC(C4)C2)C3)O1
4.4 µM	0.4	O=C1C[C@H](O)C[C@@H](/C=C/c2c(Cl)cc(Cl)cc2OCc2cccc3ccccc23)O1
4.9 µM	0.3	Cc1ccc(COc2cc(Cl)cc(Cl)c2/C=C/[C@@H]2C[C@@H](O)CC(=O)O2)cc1
0.7 µM	2.3	O=C1C[C@H](O)C[C@@H](/C=C/c2c(Cl)cc(Cl)cc2OCc2c(F)c(F)c(F)c(F)c2F)O1
